Tests used:
HUVEC = test: Antiangiogenic activity in HUVEC assessed as inhibition of VEGF-induced proliferation after 3 days by WST-8 assay; format: functional, cell-based; conditions: Homo sapiens, 72 h
In short: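 HUVEC seeded and incubated 1 day, then VEGF plus test compound added; cell number counted after 3 further days of incubation. Growth rate calculated relative to control; IC50 is concentration giving half inhibition of VEGF-induced proliferation, in nM.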

Rattus norvegicus [1] = species: Rattus norvegicus; test: animal or person; conditions: Brown Norway, po, 168 h, read-out: INH
CYP3A4 = CYP3A4 (Homo sapiens, UniProt P08684); test: Inhibition of CYP3A4 at 10 uM using testosterone as substrate; format: ADME; conditions: probe testosterone
In short: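 CYP3A4 inhibition measured as percent inhibition at 10 μM test compound, testosterone as substrate.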

B16 = test: Antitumor activity against mouse B16 cells xenografted in C57BL/6N mouse assessed as tumor growth at 100 mg/kg, po qd for 10 days relative to control; format: functional; conditions: B16, 240 h
In short: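 B16 cell suspension injected subcutaneously under anesthesia into female C57BL/6 mice, six weeks old. Compound suspension given orally once daily; ten days after cell injection, tumors excised and weighed, anti-cancer effect calculated relative to control.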

Rattus norvegicus [2] = test: Antiinflammatory activity in Lewis rat adjuvant arthritis model assessed as inhibition of paw edema at 10 mg/kg, po qd for 20 days relative to control; format: functional; conditions: 480 h
Rattus norvegicus [3] = test: Antiangiogenic activity in Brown Norway rat assessed as inhibition of laser-induced neovascularization incidence rate at 3 mg/kg, po qd for 7 days relative to control; format: functional; conditions: 168 h
In short: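 Male Brown Norway rats, eight weeks old, under anesthesia and mydriasis; krypton laser photocoagulation of Bruch's membrane. Compound suspension given orally once daily. Seven days after photocoagulation, fluorescein injected via tail vein, fundus photographed, fluorescence leaks counted; neovascularization incidence rate compared with control.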

Sequence of CYP3A4 (P08684 whole entry): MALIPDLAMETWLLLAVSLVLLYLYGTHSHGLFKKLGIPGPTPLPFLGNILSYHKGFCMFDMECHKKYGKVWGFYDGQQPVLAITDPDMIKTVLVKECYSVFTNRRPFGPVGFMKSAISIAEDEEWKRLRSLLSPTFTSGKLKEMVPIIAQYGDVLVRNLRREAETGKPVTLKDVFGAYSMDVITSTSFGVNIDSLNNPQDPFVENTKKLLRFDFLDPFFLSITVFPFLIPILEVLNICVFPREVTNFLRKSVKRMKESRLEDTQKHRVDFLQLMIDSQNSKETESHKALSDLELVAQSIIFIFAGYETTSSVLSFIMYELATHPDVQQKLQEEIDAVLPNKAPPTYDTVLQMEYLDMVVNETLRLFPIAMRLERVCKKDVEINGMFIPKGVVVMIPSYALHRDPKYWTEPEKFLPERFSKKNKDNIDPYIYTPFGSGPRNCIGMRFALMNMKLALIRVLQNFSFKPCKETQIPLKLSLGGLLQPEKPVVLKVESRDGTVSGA

Row | Structure (SMILES) | IC50 (HUVEC) [nM] | inhibition at 10 µM (CYP3A4) [%] | also measured
1 | Cc1cc(C)cc(NC(=O)c2cccnc2SCc2ccnc(C)c2)c1 | 68 | – | –
2 | COC(=O)Nc1cc(CSc2ncccc2C(=O)Nc2cc(C)cc(C)c2)ccn1 | 15 | – | –
3 | C[C@H]1C[C@H]2[C@@H]3CCC4=CC(=O)C=C[C@]4(C)[C@@]3(F)[C@@H](O)C[C@]2(C)[C@@]1(O)C(=O)COP(=O)(O)O [BETAMETHASONE PHOSPHORIC ACID] | – | – | inhibition in vivo at 1 mg/kg (Rattus norvegicus [1]): 96%
4 | Cc1cc(C)cc(NC(=O)c2cccnc2SCc2cc[n+]([O-])cc2)c1 | 24 | 16 | inhibition in vivo at 100 mg/kg (B16): 76%
5 | CC(=O)N(C)c1cc(CSc2ncccc2C(=O)Nc2cc(C)cc(C)c2)ccn1 | 65 | – | –
6 | COc1cc(CSc2ncccc2C(=O)Nc2cc(C)cc(C)c2)ccn1 | 100 | – | –
7 | Cc1cc(C)cc(NC(=O)c2cccnc2SCc2ccncc2)c1 | – | 96 | –
8 | O=C(CO)Nc1cc(CSc2ncccc2C(=O)Nc2ccc(OC(F)(F)F)cc2)ccn1 | 7.4 | 17 | inhibition in vivo at 100 mg/kg (B16): 85%
9 | CN(C)CCNCC(=O)Nc1cc(CSc2ncccc2C(=O)Nc2ccc(OC(F)(F)F)cc2)ccn1 | 18 | 29 | inhibition in vivo at 100 mg/kg (B16): 79%
10 | CNC(=O)Nc1cc(CSc2ncccc2C(=O)Nc2ccc(OC(F)(F)F)cc2)ccn1 | 20 | – | –
11 | CCC(=O)Nc1cc(CSc2ncccc2C(=O)Nc2cc(C)cc(C)c2)ccn1 | 1.8 | – | –
12 | Cc1cc(C)cc(NC(=O)c2cccnc2SCc2ccnc(C#N)c2)c1 | 3.5 | 48 | –
13 | CNC(=O)c1cc(CSc2ncccc2C(=O)Nc2cc(C)cc(C)c2)ccn1 | 18 | – | –
14 | NCC(=O)Nc1cc(CSc2ncccc2C(=O)Nc2ccc(OC(F)(F)F)cc2)ccn1 | 49 | – | –
15 | CNc1cc(CSc2ncccc2C(=O)Nc2cc(C)cc(C)c2)ccn1 | 21 | – | –
16 | Cc1cc(C)cc(NC(=O)c2cccnc2SCc2ccnc(Cl)c2)c1 | 12 | 60 | –

Row | Structure (SMILES) | IC50 (HUVEC) [nM] | inhibition at 10 µM (CYP3A4) [%] | also measured
17 | Cc1cc(C)cc(NC(=O)c2cccnc2SCc2ccnc(NC(=O)CNCCN(C)C)c2)c1 | 5.9 | 14 | inhibition in vivo at 10 mg/kg (Rattus norvegicus [2]): 70%; inhibition in vivo at 3 mg/kg (Rattus norvegicus [3]): 55%; inhibition in vivo at 100 mg/kg (B16): 83%
18 | CN(C)CC(=O)Nc1cc(CSc2ncccc2C(=O)Nc2ccc(OC(F)(F)F)cc2)ccn1 | 35 | 19 | –
19 | Cc1cc(C)cc(NC(=O)c2cccnc2SCc2ccnc(N3CCOCC3)c2)c1 | 84 | – | –
20 | Cc1cc(C)cc(NC(=O)c2cccnc2SCc2ccnc(NC(=O)CN)c2)c1 | 48 | 10 | –
21 | CSc1cc(CSc2ncccc2C(=O)Nc2cc(C)cc(C)c2)ccn1 | 100 | 69 | –
22 | Cc1cc(C)cc(NC(=O)c2cccnc2SCc2ccnc(NC(=O)CNCCCO)c2)c1 | 18 | 23 | inhibition in vivo at 100 mg/kg (B16): 77%
23 | Cc1cc(C)cc(NC(=O)c2cccnc2SCc2ccnc(NC(=O)CO)c2)c1 | 6.6 | – | –
24 | Clc1ccc(Nc2nnc(Cc3ccncc3)c3ccccc23)cc1 [VATALANIB] | – | – | inhibition in vivo at 10 mg/kg (Rattus norvegicus [2]): 23%
25 | CC(=O)Nc1cc(CSc2ncccc2C(=O)Nc2ccc(OC(F)(F)F)cc2)ccn1 | 3.9 | 38 | –
26 | CC(=O)Nc1cc(CSc2ncccc2C(=O)Nc2cc(C)cc(C)c2)ccn1 | < 0.91 | 20 | –
27 | O=C(CNCCCO)Nc1cc(CSc2ncccc2C(=O)Nc2ccc(OC(F)(F)F)cc2)ccn1 | 26 | 33 | inhibition in vivo at 100 mg/kg (B16): 79%
28 | CNC(=O)Nc1cc(CSc2ncccc2C(=O)Nc2cc(C)cc(C)c2)ccn1 | 8.8 | 24 | inhibition in vivo at 100 mg/kg (B16): 43%
29 | Cc1cc(C)cc(NC(=O)c2cccnc2SCc2ccnc(NC(=O)CN(C)C)c2)c1 | 22 | – | –
30 | Cc1cc(C)cc(NC(=O)c2cccnc2SCc2ccnc(N)c2)c1 | 5.8 | 21 | –
31 | Cc1cc(C)cc(NC(=O)c2cccnc2SCc2ccnc(F)c2)c1 | 13 | 40 | –
32 | Cc1cc(C)cc(NC(=O)c2cccnc2SCc2cc[n+](C)cc2)c1 | > 2000 | – | –

From ChEMBL document CHEMBL1667827, “Pyridylmethylthio derivatives as VEGF inhibitors: part 2” (Bioorg Med Chem Lett, 2011)
